Compound activity (PubChem)
Shown are actives, neighbours in structure and some others; about 1.9% of the full set was active somewhere.
proCasp7 act: counter-screen: procaspase-7 (human) activation | P55210 | recombinant procaspase-7, Ac-DEVD-pNA absorbance 405 nm; D23A/D198A/D206A triple mutant, cannot self-cleave; scale: DMSO 0, 5 µM enzyme 100 | activation, % at 8.5 µM | 330,000 compounds, 0.093% hits | AID 463210;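 active = percent activation above the screen-wide mean plus 3 SD, cut at about 25% in these data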
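System: Uncleavable procaspase-7 mutant enzyme; Amount: 2 µM procaspase-7 mutant as dispensed; Schedule: 1 h compound preincubation, 2 h substrate cleavage, 25 °C; Measured by: 405 nm absorbance of p-nitroaniline; Evaluation: percent activation from buffer-corrected 0–120 min absorbance change; Control set: low DMSO alone, high DMSO plus 5 µM PC-7.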
PHOSPHO1 inh: PHOSPHO1 (human) inhibition | 290,000 compounds, 1.1% hits | inhibition, % at 13.3 µM | recombinant PHOSPHO1, absorbance phosphatase assay | Q8TCT1; in the data active = inhibition above about 60%
Target sequence (Q8TCT1 whole entry, looked up): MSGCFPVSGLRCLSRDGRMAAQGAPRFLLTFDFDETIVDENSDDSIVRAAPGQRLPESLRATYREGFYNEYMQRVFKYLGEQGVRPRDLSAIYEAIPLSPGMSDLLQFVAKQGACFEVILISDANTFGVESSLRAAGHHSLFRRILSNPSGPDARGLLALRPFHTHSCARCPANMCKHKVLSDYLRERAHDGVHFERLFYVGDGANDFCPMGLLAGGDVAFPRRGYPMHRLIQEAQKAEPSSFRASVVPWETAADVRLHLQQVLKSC
UBC13 polyUb: human UBC13 polyubiquitination inhibition; P61088; UBC13 polyubiquitin chain formation, TR-FRET; inhibition, % at 20 µM; 330,000 compounds, 0.47% hits; in the data active = inhibition above about 45%, passing the limit was not always enough
Target sequence (P61088 whole entry, looked up): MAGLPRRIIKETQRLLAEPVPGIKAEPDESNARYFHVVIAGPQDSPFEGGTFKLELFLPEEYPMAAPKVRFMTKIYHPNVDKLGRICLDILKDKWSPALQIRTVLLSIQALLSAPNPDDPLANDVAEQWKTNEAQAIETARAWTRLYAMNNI
IDE cell activ: activators of human insulin-degrading enzyme in cells | P14735 | HEK cells, FAbeta-B cleavage, fluorescence polarization; 0% vehicle, 100% cell-free pure enzyme wells | activation, % at 5.96 µM | 340,000 compounds, 0.073% hits | AID 493087;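 active = activation above the mean of all tested compounds plus 3 SD, set per screening campaign, cut at about 17% in these data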
proCasp3 act: procaspase-3 (human) activation. P42574. recombinant procaspase-3 D3A, Ac-DEVD-pNA absorbance 405 nm. activation, % at 8.5 µM. 330,000 compounds, 0.11% hits. AID 463141;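 active = activation above the mean of all tested compounds plus 3 SD, cut at about 21% in these data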
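material = Procaspase-3 D3A mutant | probe or stimulus = Ac-DEVD-pNA | compound = single dose, 8.5 µM nominal compound, 0.8% DMSO | timing = 1 h preincubation, 2 h reaction | measured by = 405 nm absorbance of p-nitroaniline, reads at 0 and 120 min | benchmarks = DMSO-only low control, 5 µM PC-3 D3A high control | repeats = singlicate, each compound tested once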
IDE inh: cellular human IDE inhibition; 320,000 compounds, 0.41% hits; HEK cells, FAbetaB cleavage, fluorescence polarization; inhibition, % at 5.59 µM; P14735; AID 434962;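 active = percent inhibition above the average of all tested compounds plus 3 SD, set per screening campaign, cut at about 16% in these data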;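 note: IDE supplied by intact live HEK cells; FP after avidin binding of uncleaved biotin substrate so inhibition keeps polarization high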
A number is an active result; 0 = inactive; - = not tested or not shown.

SMILES	proCasp7 act	PHOSPHO1 inh	UBC13 polyUb	IDE cell activ	proCasp3 act	IDE inh
CCc1ccc(-c2cc3c(=O)n(CC(=O)NCCCN4CCN(C)CC4)ncn3n2)cc1	0	0	0	0	0	0
CCCCc1ccc(NC(=O)CSc2nc(=O)n3cc(C)ccc3n2)cc1	0	-	0	0	0	0
Cc1ccc(Cl)cc1N1CCN(C(=O)CCCn2c(=O)c3cccn3c3cccnc32)CC1	0	0	0	0	0	0
COC(=O)C1=C(C(=O)OC)SC(=C2C(=S)C(C)(C)N(C(=O)CC(C)C)c3ccccc32)S1	0	84	0	0	0	0
COc1ccc(S(=O)(=O)N2CCOCC2)cc1NC(=O)CN1C(=O)NC2(CCCCC2C)C1=O (stereo unspecified)	0	-	0	0	0	0
CCCn1c(C)nc2c(c1=O)c1nc3ccccc3nc1n2CCC1=CCCCC1	0	69	0	0	0	0
C/C(=N\NC(=O)c1ccc(OC2CCCC2)cc1)c1ccc(O)cc1	0	0	0	0	0	0
Cc1cccc(NC(=O)C2CCCN2S(=O)(=O)c2ccc(Cl)cc2)n1 (stereo unspecified)	0	0	0	0	0	0
CCCOc1ccc(/C=N/NC(=O)CN2CCCCC2)cc1OCC	0	0	0	0	0	0
N=c1c(C(=O)NCC2CCCO2)cc2c(=O)n3ccccc3nc2n1Cc1ccccc1Cl (stereo unspecified)	0	0	0	0	0	0
CC1=NN(c2ccc(C)cc2)C(=O)/C1=C\C=C\c1ccccc1	0	0	0	0	0	0
Cc1onc(-c2ccccc2Cl)c1C(=O)NC(=S)NCC(=O)c1ccccc1	0	63	0	0	0	0
COCCCC1CCN(C(=O)c2cc(COc3ccc(C)nc3)on2)CC1	0	0	0	0	0	0
CCn1c(SCC(=O)O)nnc1-c1ccc2[nH]c(C)c(C)c2c1	0	0	0	0	0	0
CC(C)(C)OC(=O)N1C[C@H](O)C[C@H]1C(=O)OCC(=O)c1ccc([N+](=O)[O-])cc1	0	0	0	0	0	0
COc1cc(OC)c(C(=O)COc2ncnc3ccccc23)c(OC)c1	0	0	0	0	0	0
O=C(C1CCN(S(=O)(=O)N2CCC3(CC2)OCCO3)CC1)N1CCN(Cc2ccccc2)CC1	0	63.9	0	0	0	0
COC(=O)c1ccccc1S(=O)(=O)N1CCC(C(=O)OC(C)C(=O)Nc2ccc(NC(C)=O)cc2)CC1 (stereo unspecified)	0	0	0	0	0	0
Cc1cccc2cc(C(c3nnnn3C3CCCC3)N3CCOCC3)c(=O)[nH]c12 (stereo unspecified)	0	86	0	0	0	0
O=C(c1ccc(S(=O)(=O)N2CCCCC2)cc1)N1CCCC(C(F)(F)F)C1 (stereo unspecified)	0	-	0	0	0	0
CCOC(=O)c1sc(NC(=O)CSc2n[nH]c(-c3ccccc3)n2)c(C#N)c1C	0	76.6	0	0	0	0
CCC(C)NC(=O)c1cc2c(=O)n3ccccc3nc2s1 (stereo unspecified)	0	60.6	0	0	0	0
CCCCCCCC/C=C\CCCCCCCC(=O)NCCO	0	-	0	0	0	0
COc1ccccc1CNC(=O)C(C)n1cccc1C(=O)c1ccccc1 (stereo unspecified)	0	64.0	0	0	0	0
CCOc1ccc(CCNC(=O)CS(=O)(=O)Cc2nc(-c3ccc(OC)cc3)oc2C)cc1	0	64	0	0	0	0
SMILES	proCasp7 act	PHOSPHO1 inh	UBC13 polyUb	IDE cell activ	proCasp3 act	IDE inh
Cc1ccccc1-n1c(SCC(=O)c2cc(C)n(C)c2C)nnc1-c1ccncc1	0	93.4	0	0	0	0
Cc1[nH]c2ccc(-c3nnc(SCC(=O)c4ccc(F)cc4)o3)cc2c1C	0	86.6	0	0	0	0
COc1ccc(CC(=O)NCc2ccc(Cl)cc2)cc1S(=O)(=O)N1CCOCC1	-	-	0	0	-	-
Cc1ncc([N+](=O)[O-])n1CC(=O)N/N=C/c1ccccc1F	0	67.7	0	0	0	0
COc1ccc2c(C)cc3n[nH]c(=S)n3c2c1	0	66.8	0	0	0	0
Brc1cccc2sc(N3CCCC3)nc12	0	0	0	0	0	0
O=C(NCc1cnc2ccccn12)C1CCC(=O)N(Cc2ccccc2F)C1 (stereo unspecified)	-	66	0	0	-	-
COc1ccc(NC(=O)c2ccc(-c3ccccc3)cc2)cc1NS(=O)(=O)c1ccc(F)cc1	0	0	0	0	0	21
CC(C)(C)CC(=O)NCc1cccs1	0	60.0	0	0	0	0
CCn1c(COc2ccccc2)nnc1SCC(=O)CC(=O)Nc1ccccc1OC	0	92.1	0	0	0	0
COc1ccc(NC(=O)C2CCN(S(=O)(=O)c3cccnc3)CC2)cc1Cl	0	70	0	0	0	0
COc1ccc(-c2oc(=O)n(C)c2-c2ccc(OC)cc2)cc1	0	61	0	0	0	0
Cc1ccc(-n2c(C3CC3c3ccc(Cl)cc3)n[nH]c2=S)cc1 (stereo unspecified)	0	97.4	0	0	0	0
O=C1/C(=C/c2ccccc2F)SC(=S)N1CCC(=O)N1CCCCC1CCO (stereo unspecified)	0	64.0	0	0	0	0
COc1ccc(C2CC(=O)N3CN(c4ccccc4F)CSC3=C2C#N)cc1OC (stereo unspecified)	0	90	0	0	0	0
CSc1ccc2c(c1)N(CCC1CCCCN1C)c1ccccc1S2 (stereo unspecified)	0	0	72	0	0	0
N#Cc1ccc(-c2ccc(Cl)cc2)nc1SCC(=O)c1cccc(Cl)c1	0	75.5	0	0	0	0
CCOc1cc(/C=N/NC(=O)c2ccc(N(C)S(=O)(=O)c3ccccc3)cc2)ccc1OC	0	0	0	0	0	0
CCCn1c2ccccc2c2nnc(SC(CC)C(=O)Nc3sc4c(c3C#N)CCCC4)nc21 (stereo unspecified)	0	61.3	0	0	0	0
N#Cc1cccc(S(=O)(=O)NCCOc2ccccc2F)c1	0	-	0	0	0	0
CS(=O)(=O)c1ccc(-c2cn3cc(C(=O)O)ccc3n2)cc1	0	61	0	0	0	0
Cc1cccc(NC(=S)NNC(=O)c2sccc2C)c1	0	80.4	0	0	0	0
C=C(C)Cn1c(N2CCN(c3ccc(OC)cc3)CC2)nc2c1c(=O)n(C)c(=O)n2C	0	0	0	0	0	0
